Columns and labels:
[1] = target: T1, Angiotensin II receptor (AT-1) type-1 (Rattus norvegicus, UniProt P29089+P25095); assay: In vitro inhibition of specific binding of [125 I] A II to rat liver membrane.
T1 sequence (P29089 whole entry): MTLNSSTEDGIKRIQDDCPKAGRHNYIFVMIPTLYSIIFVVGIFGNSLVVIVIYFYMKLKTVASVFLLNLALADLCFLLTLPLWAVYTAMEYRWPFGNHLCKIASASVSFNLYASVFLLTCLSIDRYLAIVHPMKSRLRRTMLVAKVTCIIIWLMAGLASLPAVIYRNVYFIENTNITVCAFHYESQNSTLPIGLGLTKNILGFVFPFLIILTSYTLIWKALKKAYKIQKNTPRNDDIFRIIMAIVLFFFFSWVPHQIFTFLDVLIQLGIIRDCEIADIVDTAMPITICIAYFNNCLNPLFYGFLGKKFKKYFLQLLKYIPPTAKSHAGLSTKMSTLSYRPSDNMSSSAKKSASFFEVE
T1 sequence (P25095 whole entry): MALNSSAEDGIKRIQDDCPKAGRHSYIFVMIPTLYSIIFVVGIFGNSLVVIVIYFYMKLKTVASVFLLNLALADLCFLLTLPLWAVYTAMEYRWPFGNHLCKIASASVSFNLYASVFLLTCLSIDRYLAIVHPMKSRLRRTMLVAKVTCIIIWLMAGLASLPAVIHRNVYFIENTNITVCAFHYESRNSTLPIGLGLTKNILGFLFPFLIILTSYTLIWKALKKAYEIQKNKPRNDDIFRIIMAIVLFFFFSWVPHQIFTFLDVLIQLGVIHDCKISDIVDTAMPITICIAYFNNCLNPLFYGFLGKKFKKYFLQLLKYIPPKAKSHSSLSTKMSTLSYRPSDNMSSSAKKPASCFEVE
Outline: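 Rat liver membrane preparation (AT1 sites), diluted in kit buffer. Nonspecific binding defined with 10⁻⁴ M A II, standard curve 10⁻¹⁰–10⁻⁷ M. Reaction stopped with saline and glass-fiber filtration, then gamma counting.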

[2] = test system: Rattus norvegicus; assay: Maximum percent change in A II supported mean arterial pressure 60 minutes following 3 mg/kg i.d. administration.; format: functional; conditions: Artery, intraduodenal, in the assay text read “at the time of maximum effect following” for “60 minutes following”, read-out: Inhibition
Outline: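 Anesthetized rats, ganglion blocked with mecamylamine 3 mg/kg iv, under A II infusion until pressure stabilized. Agent suspended in methyl cellulose and given 3 mg/kg through a duodenal cannula (1 mL/kg). MAP followed for 240 min. Fall expressed as percent of the A II-supported pressure. Maximum change and its time recorded, n = 3. Adjusted AUC between control and treated MAP/time curves.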

[3] = Partition coefficient (logP); format: physicochemical; conditions: octanol/water
[4] = Partition coefficient (logD) (octanol/0.01 N K2HPO4); format: physicochemical
Outline: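 Distribution coefficient measured between octanol and pH 7.4 phosphate buffer.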

| Structure (SMILES) | IC50 [1] [nM] | maximum percent change in A II-supported mean arterial pressure at 3 mg/kg [2] [%] | logP [3] | logD [4] |
| --- | --- | --- | --- | --- |
| CCc1nc(C)c2c(n1)N(Cc1ccc(-c3ccccc3-c3nn[nH]n3)cc1)C(=O)CC2 | 1.3 | -76 | – | – |
| Cc1nc(C)c2c(n1)N(Cc1ccc(-c3ccccc3C(=O)[O-])cc1)C(=O)CC2.[K+] | 85 | -36 | – | – |
| CCCc1nc(C)nc2c1CCC(=O)N2Cc1ccc(-c2ccccc2-c2nn[nH]n2)cc1 | 1.8 | -86 | 4.45 | – |
| CCc1nc(C)nc2c1CCC(=O)N2Cc1ccc(-c2ccccc2-c2nn[nH]n2)cc1 | 2.3 | -104 | 3.92 | – |
| Cc1nc(C)c2c(n1)N(Cc1ccc(-c3ccccc3-c3nn[nH]n3)cc1)CCC2 | 170 | -20 | – | – |
| CCCc1nc(C)c2c(n1)N(Cc1ccc(-c3ccccc3-c3nn[nH]n3)cc1)C(=O)CC2 | 1.35 | -58 | – | – |
| Cc1nc(C(C)C)c2c(n1)N(Cc1ccc(-c3ccccc3-c3nn[nH]n3)cc1)C(=O)CC2 | 13 | -44 | 4.32 | 1.41 |
| Cc1nc(CO)nc2c1CCC(=O)N2Cc1ccc(-c2ccccc2-c2nn[nH]n2)cc1 | 285 | -30 | – | – |
| Cc1nc(C)c2c(n1)N(Cc1ccc(-c3ccccc3-c3nn[nH]n3)nc1)C(=O)CC2 | 24.3 | -16 | – | – |
| Cc1nc(C)c2c(n1)N(Cc1ccc(-c3ccccc3-c3nn[nH]n3)cc1)C(=O)C(C)C2 (stereo not drawn) | 3.2 | -63 | 3.91 | – |
| Cc1nc2c(c(C(F)(F)F)n1)CCC(=O)N2Cc1ccc(-c2ccccc2-c2nn[nH]n2)cc1 | 24.6 | -68 | – | – |
| Cc1nc(C(C)C)nc2c1CCC(=O)N2Cc1ccc(-c2ccccc2-c2nn[nH]n2)cc1 | 2.2 | -40 | – | – |
| Cc1nc2c(c(C(F)(F)F)n1)CCC(=O)N2Cc1ccc(-c2ccccc2-c2nn[nH]n2)nc1 | 94.9 | -41 | – | – |
| Cc1nc(C=O)c2c(n1)N(Cc1ccc(-c3ccccc3-c3nn[nH]n3)cc1)C(=O)CC2 | 50.7 | – | – | – |
| Cc1nc(C)c2c(n1)N(Cc1ccc(-c3ccccc3-c3nn[nH]n3)cn1)C(=O)CC2 | 49.4 | -34 | – | – |
| Cc1nc(C)c2c(n1)N(Cc1ccc(-c3ccccc3-c3nn[nH]n3)cc1)C(=O)C(C)(C)C2 | 3 | -66 | 4.43 | 1.21 |
| CCCCc1nc(Cl)c(CO)n1Cc1ccc(-c2ccccc2-c2nnn[nH]2)cc1 [LOSARTAN] | – | -72 | – | – |
| Cc1nc(C)c2c(n1)N(Cc1ccc(-c3ccccc3-c3nnn[nH]3)cc1)C(=O)CC2 [TASOSARTAN] | 5.2 | -97 | 3.39 | 0.49 |

From ChEMBL document CHEMBL1127332, “Pyrido[2,3-d]pyrimidine angiotensin II antagonists” (J Med Chem, 1994)
